The record followed here is ChEMBL document CHEMBL1154114, “7-((4-Substituted)piperazin-1-yl) derivatives of ciprofloxacin: synthesis and in vitro biological evaluation as potential antitumor agents” (Bioorg Med Chem, 2009).

Series [1] relates to HeLa. Put plainly: Inhibition of human HeLa cell proliferation. Format: functional, cell-based.
Series [2] is described as follows: Stability in phosphate buffer of pH 7.4 after 6 days. Format: physicochemical. The conditions noted are these: read-out: Stability. The method, boiled down:
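Compound dissolved at 1 mM in DMSO, diluted with phosphate buffer pH 7.4 to 1 mL, incubated sealed at 37 °C for 6 days. A t0 aliquot was held at 4 °C. HPLC with 280 nm detection and duplicate injections, with expected degradation products as references. Stability is taken as compound peak area over (compound + degradation product) peak area.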

The subject of series [3] is PC-3. Put plainly: Antitumor activity against human PC3 cells after 5 days by MTT assay. The series is classed as functional, cell-based. The conditions noted are these: PC-3, 120 h. The method, boiled down: (§1)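 Five human cancer lines (prostate PC-3, glioblastoma U373-MG, colorectal LoVo, NSCLC A549, breast MCF-7) plated at 10⁴ to 3×10⁴ cells/mL depending on cell type, allowed 24 h to attach, then cultured 120 h with or without drug at nine concentrations. MTT reduction to formazan read at 570 nm (reference 630 nm).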

Series [4] in a line: Antitumor activity against human U373MG cells after 5 days by MTT assay. The series is classed as functional, cell-based, U-373MG ATCC. Particulars: U373 MG, 120 h. The method, boiled down:
as §1
In general terms: Tetrazolium assays rely on reduction of a dye to a coloured formazan, in cell work by metabolically active cells.

Series [5] deals with LoVo. Nature of the series: Antitumor activity against human LoVo cells after 5 days by MTT assay. Particulars: 120 h. Format: functional, cell-based. The method, boiled down: as §1
Series [6] has as its system A549. Nature of the series: Antitumor activity against human A549 cells after 5 days by MTT assay. The series is classed as functional, cell-based. The conditions noted are these: A549, 120 h. The method, boiled down: as §1
Series [7] has as its system MCF7. Put plainly: Antitumor activity against human MCF7 cells after 5 days by MTT assay. The series is classed as functional, cell-based. The conditions noted are these: MCF7, 120 h. The method, boiled down:
as §1

The nature of series [8]: Toxicity in ip dosed B6D2F1 mouse assessed as maximum tolerated dose after 28 days. The conditions noted are these: in vivo. The series is classed as organism-based. Put shortly: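 Healthy mice, three per group, each given a single ip dose and observed for up to 28 days. The MTD index is the highest single dose given without causing any deaths in the group.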
Series [9] can be described thus: Inhibition of mouse NIH/3T3 cell proliferation by MTT assay. Format: cell-based. Particulars: NIH3T3.

Compound `NC1CCN(c2nc3c(cc2F)c(=O)c(C(=O)O)cn3-c2ccc(F)cc2F)C1` (stereo not given) [TOSUFLOXACIN] gave an IC50 in [1] of 32 µM.
Consider `CCCCCCCC(=O)OCC(=O)N1CCN(c2cc3c(cc2F)c(=O)c(C(=O)O)cn3C2CC2)CC1`, for which, in [2], the remaining at 144 h was above 97%. The IC50 worked out at 23 µM in [3]; 53 µM in [4]; 29 µM in series [5]; 16 µM in [6]; 818 µM in series [7].
As to `O=C(O)c1cn(C2CC2)c2cc(N3CCN(C(=O)CO)CC3)c(F)cc2c1=O`, the IC50 in series [3] turned out to be 433 µM; in series [4], 294 µM; in series [5] it was 408 µM; in series [6], 456 µM; in series [7] it was 985 µM.
For the compound `O=C(O)c1cn(C2CC2)c2cc(N3CCN(C(=O)Cc4ccccc4)CC3)c(F)cc2c1=O`, the IC50 in series [3] turned out to be 243 µM; in series [4], 34 µM; in [5], 41 µM; in series [6], 29 µM; in [7], 32 µM.
In the same order, the values of `CCCCCCCCC(=O)OCC(=O)N1CCN(c2cc3c(cc2F)c(=O)c(C(=O)O)cn3C2CC2)CC1` are 257 µM, 272 µM, 267 µM, 216 µM and 255 µM.
In the case of `CCCCCCCCCCCCCC(=O)N1CCN(c2cc3c(cc2F)c(=O)c(C(=O)O)cn3C2CC2)CC1`, the IC50 in series [3] came out at 94 µM; in series [4], 205 µM; in series [5], 101 µM; in [6], 56 µM; in series [7], 96 µM.
The like results for `CCCCCCCCCCCC(=O)N1CCN(c2cc3c(cc2F)c(=O)c(C(=O)O)cn3C2CC2)CC1` were, in that order, 4 µM, 18 µM, 45 µM, 7 µM and 108 µM.
On to `CCCC(=O)OCC(=O)N1CCN(c2cc3c(cc2F)c(=O)c(C(=O)O)cn3C2CC2)CC1`, for which the remaining at 144 h in series [2] came to 100%. Moreover, the 50% inhibitory concentration (IC50) in [3] amounted to 715 µM; in series [4] it was 586 µM; in [5], 613 µM; in [6], 456 µM; in [7], 1000 µM.
As to `CCCCCCC(=O)N1CCN(c2cc3c(cc2F)c(=O)c(C(=O)O)cn3C2CC2)CC1`, the remaining at 144 h in [2] was determined as 100%. For the same compound, the IC50 in series [3] stood at 779 µM; in series [4] it was 729 µM; in series [5], 793 µM; in series [6], 808 µM; in series [7], 754 µM. Also, the MTD at 672 h in series [8] is above 80 mg/kg.
As to `CCCCCCCCCCCC(=O)OCC(=O)N1CCN(c2cc3c(cc2F)c(=O)c(C(=O)O)cn3C2CC2)CC1`, the remaining at 144 h in series [2] was above 98%. Besides, the IC50 in [3] came out at 3 µM; in series [4], 49 µM; in series [5], 39 µM; in [6], 15 µM; in series [7] it was 621 µM.
Consider `CCCCCCCCCC(=O)N1CCN(c2cc3c(cc2F)c(=O)c(C(=O)O)cn3C2CC2)CC1`, for which the remaining at 144 h in series [2] is 100%. Moreover, the IC50 in [3] stood at 4 µM; in [4], 5 µM; in series [5], 7 µM; in series [6], 3 µM; in series [7] it was 20 µM. Further, the MTD at 672 h in series [8] was above 80 mg/kg.
With `CCCCCCCCCCOC(=O)N1CCN(c2cc3c(cc2F)c(=O)c(C(=O)O)cn3C2CC2)CC1`, the IC50 in series [3] came to 24 µM; in series [4], 401 µM; in [5], 32 µM; in series [6], 44 µM; in series [7] it was 20 µM.
The like results for `CCCCCCCCCOC(=O)N1CCN(c2cc3c(cc2F)c(=O)c(C(=O)O)cn3C2CC2)CC1` were, in that order, 30 µM, 283 µM, 30 µM, 38 µM and 35 µM.
In the same order, the values of `CCCCC(=O)N1CCN(c2cc3c(cc2F)c(=O)c(C(=O)O)cn3C2CC2)CC1` are 73 µM, 86 µM, 87 µM, 64 µM and 316 µM.
Turning to `CC(=O)OCC(=O)N1CCN(c2cc3c(cc2F)c(=O)c(C(=O)O)cn3C2CC2)CC1`, the IC50 in series [3] was 176 µM; in [4], 99 µM; in series [5], 268 µM; in series [6], 373 µM; in [7] it was 279 µM.
As to `COc1c(N2CCNC(C)C2)c(F)cc2c(=O)c(C(=O)O)cn(C3CC3)c12` (stereo not given) [GATIFLOXACIN], it took 400 µM to reach half-maximal inhibition in series [1] (IC50).
Turning to `CCCCCCCCCCC(=O)OCC(=O)N1CCN(c2cc3c(cc2F)c(=O)c(C(=O)O)cn3C2CC2)CC1`, the IC50 in series [4] was above 1000 µM; in [5], 828 µM; in series [6], above 1000 µM; in series [7] it was 816 µM.
With `CCn1cc(C(=O)O)c(=O)c2cc(F)c(N3CCNC(C)C3)c(F)c21` (stereo not given) [LOMEFLOXACIN], the figures for the IC50 in series [1] and in series [9] were 410 µM and 483 µM, respectively.
Take `CC(=O)N1CCN(c2cc3c(cc2F)c(=O)c(C(=O)O)cn3C2CC2)CC1`: the IC50 in series [3] stood at 680 µM; in series [4], 535 µM; in series [5], 323 µM; in series [6], 584 µM; in [7], 803 µM.
In the same order, the values of `CCCC(=O)N1CCN(c2cc3c(cc2F)c(=O)c(C(=O)O)cn3C2CC2)CC1` are 85 µM, 104 µM, 148 µM, 697 µM and 172 µM.
Turning to `C[C@@H]1CN(c2c(F)c(N)c3c(=O)c(C(=O)O)cn(C4CC4)c3c2F)C[C@H](C)N1` [SPARFLOXACIN], the IC50 in series [1] stood at 265 µM; in [9], 122 µM.
With `CCCCCCCCCCCCOC(=O)N1CCN(c2cc3c(cc2F)c(=O)c(C(=O)O)cn3C2CC2)CC1`, the IC50 in [3] stood at 217 µM; in series [4] it was 94 µM; in series [5] it was 347 µM; in series [6], 273 µM; in series [7] it was 200 µM.
Regarding `CC(C)(C)C(=O)N1CCN(c2cc3c(cc2F)c(=O)c(C(=O)O)cn3C2CC2)CC1`, the IC50 in [3] was determined as 246 µM; in series [4] it was 67 µM; in series [5] it was 93 µM; in series [6], 509 µM; in series [7] it was 85 µM.
On to `CCCCCCCCCCCCCCCC(=O)OCC(=O)N1CCN(c2cc3c(cc2F)c(=O)c(C(=O)O)cn3C2CC2)CC1`, for which the IC50 in series [3] was determined as 30 µM; in series [4], 119 µM; in series [5], 75 µM; in series [6] it was 112 µM; in [7] it was 56 µM.
In the same order, the values of `CCCCCCCCCC(=O)OCC(=O)N1CCN(c2cc3c(cc2F)c(=O)c(C(=O)O)cn3C2CC2)CC1` are 416 µM, 291 µM, 317 µM, 273 µM and 353 µM.
The like results for `CCCCCCCCC(=O)N1CCN(c2cc3c(cc2F)c(=O)c(C(=O)O)cn3C2CC2)CC1` were, in that order, 7 µM, 24 µM, 30 µM, 6 µM and 26 µM.
The like results for `CCC(=O)N1CCN(c2cc3c(cc2F)c(=O)c(C(=O)O)cn3C2CC2)CC1` were, in that order, 352 µM, 279 µM, 306 µM, 402 µM and 727 µM.
As to `CCCCCCCCCCCCCCCC(=O)N1CCN(c2cc3c(cc2F)c(=O)c(C(=O)O)cn3C2CC2)CC1`, the remaining at 144 h in series [2] came out at 100%.
As to `CCCCCC(=O)OCC(=O)N1CCN(c2cc3c(cc2F)c(=O)c(C(=O)O)cn3C2CC2)CC1`, the remaining at 144 h in series [2] is above 99%. For the same compound, the half-maximal inhibitory concentration (IC50) is 14 µM in series [3]; 28 µM in series [4]; 27 µM in series [5]; 20 µM in [6]; 72 µM in [7].
`CCCCCCCCOC(=O)N1CCN(c2cc3c(cc2F)c(=O)c(C(=O)O)cn3C2CC2)CC1`: the remaining at 144 h in series [2] is 100%. Moreover, the IC50 was 24 µM in series [3]; 79 µM in [4]; 43 µM in series [5]; 21 µM in series [6]; 23 µM in series [7]. The MTD at 672 h in [8] was above 80 mg/kg.
Regarding `CCCCCCCCCCCCCC(=O)OCC(=O)N1CCN(c2cc3c(cc2F)c(=O)c(C(=O)O)cn3C2CC2)CC1`, the IC50 amounted to 745 µM in series [3]; 748 µM in series [4]; 766 µM in [5]; 742 µM in series [6]; 828 µM in [7].
As for `CCCCOC(=O)N1CCN(c2cc3c(cc2F)c(=O)c(C(=O)O)cn3C2CC2)CC1`, in [2], the remaining at 144 h turned out to be 100%. The IC50 came out at 9 µM in series [3]; 31 µM in [4]; 52 µM in series [5]; 42 µM in [6]; 14 µM in series [7]. The MTD at 672 h in series [8] is above 80 mg/kg.
Turning to `CCOC(=O)N1CCN(c2cc3c(cc2F)c(=O)c(C(=O)O)cn3C2CC2)CC1`, in [2], the remaining at 144 h is 100%. Also, the IC50 in series [3] was 385 µM; in [4], 228 µM; in series [5] it was 272 µM; in series [6] it was above 1000 µM; in series [7], 455 µM. Besides, in [8], the MTD at 672 h was above 80 mg/kg.

The IC50 is the midpoint of a concentration-inhibition curve. A higher IC50 goes with weaker potency. For orientation: MTD means the largest dose that counted as tolerated.
